Results as given in PubChem BioAssay.
The source made the active and inactive calls.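 Rule for the calls, unless noted: active = visually confirmed hit in the image check and inhibition above 20%; inconclusive = visually confirmed hit but inhibition not above 20%; inactive = no visual hit in the image check.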

Columns and labels:
[1] = inhibitors of TNFa-induced NFkB p65 translocation, primary screen, imaging, HUVEC, MLSMR starter and 10KST1 sets (AID 438;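 active = inhibition above 20% together with a positive visual image hit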;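 note: compound added about 3h40 before a 20 min TNFalpha stimulation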;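 for inhibition: signal is the nuclear over cytoplasmic p65 intensity ratio per well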); details: HUVEC TNFa-induced p65 nuclear translocation; cell count: measured here: nuclei count (cytotoxicity indicator), at 2.08 µM; inhibition: at 2 µM, stronger effect = higher value, 0% TNFa-plus-vehicle, 100% no-TNFa wells
[2] = reduction of polyQ htt aggregates in cells – imaging, exon1htt(103Q)mCFP cells, high-content imaging, primary screen (AID 483;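 active = visual image review flags a hit and inhibition of aggregation exceeds 20%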;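 note: compound exposure lasted 3 days before fixation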;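 for nuclei count: percent of the per-plate median nuclei count of sample wells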); details: exon1htt(103Q)mCFP cell line, aggregate imaging, at 2 µM; inhibition of aggregation: stronger effect = higher value; nuclei count: measured here: cell count, toxicity
[3] = endothelial E-selectin expression blockers – imaging, HUVEC, immunofluorescence, MLSMR starter and 10KST1 sets, primary screen (AID 487); details: HUVEC TNFalpha-induced E-selectin immunofluorescence imaging, at 2 µM; inhibition: stronger effect = higher value; nuclei count: measured here: cell number, toxicity;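 for inhibition: signal is fraction of cell area covered by stained E-selectin grains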;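 for nuclei count: 100% = median nuclei count of all wells on the same plate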
[4] = biological target: Voltage-gated potassium channel subunit beta-2 (Rattus norvegicus) (UniProt P62483); experiment: inhibitors of rat Kvbeta2 reductase activity – biochemical, NADPH fluorescence, primary screen (AID 622;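 active = fluorescence slope higher than the sample average by over 3 SD, cut at about -0.22 in these data, passing the limit was not always enough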;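 note: slope of raw intensity against log time taken from 70 to 1610 s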); details: recombinant KvBeta, 4-cyanobenzaldehyde reduction, at 10 µM, stronger effect = higher value
Sequence of Voltage-gated potassium channel subunit beta-2 (Rattus norvegicus) (P62483 whole entry, looked up): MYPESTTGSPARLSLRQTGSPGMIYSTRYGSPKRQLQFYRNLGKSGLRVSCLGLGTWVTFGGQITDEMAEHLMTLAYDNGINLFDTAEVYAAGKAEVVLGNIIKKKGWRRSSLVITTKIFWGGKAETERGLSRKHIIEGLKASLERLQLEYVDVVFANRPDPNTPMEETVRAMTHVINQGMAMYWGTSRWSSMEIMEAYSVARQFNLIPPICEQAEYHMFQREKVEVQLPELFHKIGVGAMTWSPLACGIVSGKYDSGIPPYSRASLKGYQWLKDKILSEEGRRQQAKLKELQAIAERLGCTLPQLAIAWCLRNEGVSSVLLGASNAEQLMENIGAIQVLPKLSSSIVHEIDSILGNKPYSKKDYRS

[5] = biological target: Voltage-gated potassium channel subunit beta-2 (Rattus norvegicus) (UniProt P62483); experiment: enhancers of rat Kvbeta2 NADPH turnover – biochemical, NADPH fluorescence, primary screen (AID 623;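 active = NADPH fluorescence slope more negative than the mean of all samples by about 3 SD, 99.7% confidence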;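 note: fluorescence intensity change per second fitted from 20 to 320 s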); details: Recombinant KvBeta, NADPH fluorescence decrease slope, 10 min; at 10 µM; stronger effect = lower value
[6] = biological target: Muscarinic acetylcholine receptor M4 (Homo sapiens) (UniProt P08173); experiment: M4-linked GIRK flux change, two-sided – cell-based, HEK293 M4/GIRK, thallium flux, BTC-AM, M4 allosteric agonist project, primary screen (AID 625;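 active = fluorescence slope after compound addition differing from the mean of all tested samples at 99.7% confidence, mostly higher but some lower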;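 note: thallium influx through GIRK channels coupled to M4 in HEK293 cells with BTC-AM dye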); details: at 10 µM, actives lie on both sides
Sequence of Muscarinic acetylcholine receptor M4 (Homo sapiens) (P08173 whole entry, looked up): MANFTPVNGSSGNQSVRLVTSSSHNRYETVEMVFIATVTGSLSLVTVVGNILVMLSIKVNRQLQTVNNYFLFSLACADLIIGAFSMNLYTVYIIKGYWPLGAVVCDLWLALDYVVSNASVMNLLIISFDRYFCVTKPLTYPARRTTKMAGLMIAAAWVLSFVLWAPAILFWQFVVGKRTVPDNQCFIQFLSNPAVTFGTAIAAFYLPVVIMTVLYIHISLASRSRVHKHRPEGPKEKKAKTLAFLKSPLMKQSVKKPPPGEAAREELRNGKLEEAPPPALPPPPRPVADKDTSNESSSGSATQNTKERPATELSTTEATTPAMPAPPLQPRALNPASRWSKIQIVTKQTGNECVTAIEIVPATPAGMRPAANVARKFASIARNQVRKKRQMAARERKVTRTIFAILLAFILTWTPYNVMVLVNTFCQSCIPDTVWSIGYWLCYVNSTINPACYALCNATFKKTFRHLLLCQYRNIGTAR
How it was run: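 assay system = HEK293 cells with M4 receptor and GIRK channels | medium = pH 7.3 thallium assay buffer | doses = 10 µM final, single point | timing = cells overnight at 37 °C, BTC-AM loading 1 h, reads 2 min total | signal = BTC-AM fluorescence, 1 Hz kinetic reads | read-out = post-addition slope, 15–24 s, of baseline-normalized fluorescence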

[7] = blockers of RIG-like receptor reporter activation – cell-based, Sendai virus stimulus, luciferase, 10K MLSCN set, TLR/RLR signaling modifier project, primary screen (AID 602276;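 active = inhibition at or above 50% at 10 µM; inactive = inhibition below 50%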;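 note: firefly luciferase from ISG56 promoter only with Renilla not read in this screen; 0% = Sendai virus plus DMSO and 100% = medium plus DMSO without virus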); details: HEK293 RL24 IRF3 luciferase reporter, at 10 µM, stronger effect = higher value
[8] = TLR3 IRF3 reporter activation blockers – cell-based, poly I:C stimulus, luciferase, 10K MLSCN set, primary screen (AID 602277;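 active = inhibition of the reporter signal at or above 50%; inactive = inhibition below 50%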); details: HEK293-TLR3 RL24 IRF3 luciferase reporter, at 10 µM, stronger effect = higher value

Row | SMILES | cell count [1] | inhibition [1] | inhibition of aggregation [2] | nuclei count [2] | inhibition [3] | nuclei count [3] | fluorescence slope [4] | NADPH fluorescence slope [5] | fluorescence slope [6] | inhibition [7] | inhibition [8]
1 | Cc1ccc(CSc2nc3c(c(=O)[nH]2)C(c2ccncc2)C2=C(CCCC2=O)N3)cc1 (stereo not drawn) | 518 | -16.7% (inactive) | 3.6% (inactive) | 79.3% | -14.5% (inactive) | 87.2% | -0.457 (inactive) | -3.5e-05 (inactive) | 0.00543 (inactive) | 21.7% (inactive) | 15.5% (inactive)
2 | CCOC(=O)CC1(CC(=O)OCC)NC(=O)c2c(C)sc(C(=O)OCC)c2N1 | 704 | -3.5% (inactive) | 16% (inactive) | 94.4% | 3.1% (inactive) | 112% | -0.402 (inactive) | -3.3e-06 (inactive) | 0.00375 (inactive) | 10.5% (inactive) | 17% (inactive)
3 | O=C(Cn1nnc(-c2cccc(C(F)(F)F)c2)n1)NC(=O)NCc1ccco1 | 323 | 19.4% (inactive) | -17% (inactive) | 100% | 24.1% (inactive) | 101% | -0.44 (inactive) | -0.000353 (inactive) | 0.00673 (inactive) | -0.353% (inactive) | 5.76% (inactive)
4 | CCN(CC)C(=O)CN(c1cc(Cl)ccc1OC)S(C)(=O)=O | 776 | -2.4% (inactive) | -2.7% (inactive) | 108% | 41.2% (inactive) | 96% | -0.577 (inactive) | 4.8e-07 (inactive) | 0.00573 (inactive) | 7.69% (inactive) | 10.1% (inactive)
5 | O=c1c2c3nc4ccccc4nc3n(CC3CCCO3)c2ncn1CCc1ccccc1 (stereo not drawn) | 440 | -3.2% (inactive) | -0.4% (inactive) | 116% | -90.8% (inactive) | 107% | -0.378 (inactive) | -1.1e-05 (inactive) | 0.00514 (inactive) | 12.8% (inactive) | 19.1% (inactive)
6 | CCCNS(=O)(=O)c1ccc(OCC(=O)Nc2ccccc2F)cc1 | 408 | 8.2% (inactive) | -23% (inactive) | 99.5% | -57.2% (inactive) | 100% | -0.557 (inactive) | -2.6e-05 (inactive) | 0.00506 (inactive) | 19.7% (inactive) | 15.2% (inactive)
7 | CN(C(=O)c1ccncc1)C1CC(C)(C)N(O)C(C)(C)C1 | 344 | 2.8% (inactive) | -9.8% (inactive) | 103% | -67.4% (inactive) | 119% | -0.592 (inactive) | -2.2e-05 (inactive) | 0.00587 (inactive) | -0.539% (inactive) | 8.86% (inactive)
8 | CCN(CC)c1ccc(CNc2ccc(Br)cn2)cc1 | 388 | -2.4% (inactive) | -13.8% (inactive) | 101% | -74.6% (inactive) | 122% | -0.546 (inactive) | -0.000144 (inactive) | 0.00212 (inactive) | -41.1% (inactive) | -92.7% (inactive)
9 | COC(=O)c1nc2n(n1)C(c1ccc(OC)c(OC)c1)C(C(=O)OC1CCCCC1)=C(C)N2 (stereo not drawn) | 603 | -14.8% (inactive) | -3.4% (inactive) | 99.2% | 26.7% (inactive) | 89.6% | -0.315 (inactive) | -5.5e-05 (inactive) | 0.00696 (inactive) | 4.26% (inactive) | 12.6% (inactive)
10 | COc1ccccc1-c1c(C)nn2c(N3CCC4(CC3)OCCO4)cc(C)nc12 | 540 | -2.1% (inactive) | -9.7% (inactive) | 91.2% | -42.2% (inactive) | 111% | -0.545 (inactive) | -4.6e-05 (inactive) | 0.00547 (inactive) | 13.5% (inactive) | 12.2% (inactive)
11 | Cc1ccc(O)c(NC(=O)COc2cc(C)ccc2C)c1 | 431 | 11.4% (inactive) | 3% (inactive) | 106% | -71.5% (inactive) | 115% | -0.473 (inactive) | 4.1e-05 (inactive) | 0.00732 (inactive) | -3.99% (inactive) | -13.6% (inactive)
12 | COc1ccc(N2CCN(C(=O)CSc3nnc4n3C(C)(C)Cc3ccccc3-4)CC2)cc1 | 548 | 7.7% (inactive) | -9.9% (inactive) | 104% | -14.4% (inactive) | 104% | -0.572 (inactive) | -3.1e-05 (inactive) | 0.00723 (inactive) | 4.92% (inactive) | -6.84% (inactive)
13 | C#CCN1C(=O)C(O)(CC(=O)c2cccc(OC)c2)c2ccccc21 (stereo not drawn) | 429 | 1.2% (inactive) | -0.5% (inactive) | 96.2% | -130% (inactive) | 163% | -0.337 (inactive) | -6.5e-05 (inactive) | 0.00596 (inactive) | 10.4% (inactive) | 14.1% (inactive)
14 | Cc1ccccc1C(=O)N1CCC(C(=O)Nc2ccc(S(=O)(=O)N3CCCC3)cc2)CC1 | 186 | 6.1% (inactive) | -11% (inactive) | 105% | 12.2% (inactive) | 97.5% | -0.566 (inactive) | -3.8e-05 (inactive) | 0.0067 (inactive) | 8.84% (inactive) | 16.9% (inactive)
15 | CN(C(=O)c1ccno1)c1nnc(-c2cnccn2)s1 | 596 | -10.8% (inactive) | 10.8% (inactive) | 97.4% | -39.5% (inactive) | 107% | -0.309 (inactive) | -5.2e-05 (inactive) | 0.00542 (inactive) | 5.76% (inactive) | 10.1% (inactive)
16 | COc1cccc(CNC(=O)CCn2c(=O)oc3ccccc32)c1 | 277 | -11.3% (inactive) | 21.1% (inactive) | 8.9% | -28.3% (inactive) | 104% | -0.551 (inactive) | 5e-05 (inactive) | 0.0058 (inactive) | 14.4% (inactive) | 20.5% (inactive)
17 | Cc1cc2oc(=O)cc(CN3CCN(Cc4ccc5c(c4)OCO5)CC3)c2cc1C | 362 | 6.8% (inactive) | -15.1% (inactive) | 99.2% | -0.8% (inactive) | 108% | -0.536 (inactive) | -4.3e-05 (inactive) | 0.00603 (inactive) | 5.83% (inactive) | 27% (inactive)
18 | CC(C)(C)OC(=O)N1CCC(C(=O)N[C@H](Cc2ccccc2)C(=O)O)CC1 | 523 | -7.8% (inactive) | 19.6% (inactive) | 85.5% | -11.8% (inactive) | 89.3% | -0.323 (inactive) | -5.3e-05 (inactive) | 0.00514 (inactive) | 15.3% (inactive) | 18.1% (inactive)
19 | CCn1c(SCC(=O)Nc2nnc(C)s2)nnc1-c1ccncc1 | 554 | -17.9% (inactive) | 25.6% (inactive) | 92.8% | -53.1% (inactive) | 114% | -0.301 (inactive) | -5.1e-05 (inactive) | 0.00811 (inactive) | 15.2% (inactive) | 0.883% (inactive)
20 | O=C(Cn1ncc2ccccc21)N1CCN(c2cccc(C(F)(F)F)c2)CC1 | 659 | -5.8% (inactive) | 1.3% (inactive) | 114% | -16.1% (inactive) | 122% | -0.378 (inactive) | -2.5e-05 (inactive) | 0.00602 (inactive) | 12% (inactive) | 21.1% (inactive)
21 | CCOc1ccc2c(c1)sc1nc(C(=O)OC)cc(=O)n12 | 432 | 7.5% (inactive) | -10.2% (inactive) | 109% | -0.5% (inactive) | 108% | -0.175 (inactive) | -1.7e-05 (inactive) | 0.00476 (inactive) | 13.7% (inactive) | 19.3% (inactive)
22 | Cc1ccc(-c2nnn(CC(=O)NC3CC4CCC3C4)n2)cc1 (stereo not drawn) | 239 | -5% (inactive) | 15.8% (inactive) | 77.6% | 3.6% (inactive) | 102% | -0.563 (inactive) | -4.4e-05 (inactive) | 0.00799 (inactive) | 7.26% (inactive) | -0.548% (inactive)
23 | O=P(O)(O)c1ccccc1OCCOCCOc1ccccc1P(=O)(O)O | 311 | -0.9% (inactive) | 8% (inactive) | 60.2% | -21.3% (inactive) | 86.4% | -0.308 (inactive) | -5.3e-05 (inactive) | 0.00635 (inactive) | 11.2% (inactive) | 15.3% (inactive)
24 | CCOC(=O)Nc1cc(OCC)c(NC(=O)C2CC2)cc1OCC | 589 | -12.9% (inactive) | -15% (inactive) | 117% | -52.7% (inactive) | 119% | -0.439 (inactive) | -4.7e-05 (inactive) | 0.00711 (inactive) | 3.59% (inactive) | 11.8% (inactive)
25 | CC(C)C1N=C2c3ccccc3N=C(SCC(=O)NCCc3ccc(S(N)(=O)=O)cc3)N2C1=O (stereo not drawn) | 566 | -3.4% (inactive) | 7.3% (inactive) | 60.1% | -121% (inactive) | 110% | -0.598 (inactive) | -3.3e-05 (inactive) | 0.00596 (inactive) | 22% (inactive) | 22% (inactive)
26 | COc1ccc(N2CCN(C(=O)CN3C(=O)C4CC=CCC4C3=O)CC2)cc1 (stereo not drawn) | 693 | 9.7% (inactive) | 11% (inactive) | 108% | 55.9% (inactive) | 90.3% | -0.575 (inactive) | 3.5e-05 (inactive) | 0.00533 (inactive) | -11% (inactive) | -14.6% (inactive)
27 | CN(C)c1cccc(N=C2C=C(N3CCOCC3)CC(C)(C)C2)c1 | 473 | 2.4% (inactive) | 8.4% (inactive) | 86.3% | -54.6% (inactive) | 116% | -0.55 (inactive) | -1.9e-05 (inactive) | 0.00498 (inactive) | -0.858% (inactive) | 16.5% (inactive)
28 | Cc1occc1C(=O)Nc1ccccc1NC(=O)c1ccoc1C | 425 | -11.5% (inactive) | 29.8% (inactive) | 87.4% | 40.5% (inactive) | 90.2% | -0.543 (inactive) | -3.1e-05 (inactive) | 0.00485 (inactive) | 12.7% (inactive) | 24.7% (inactive)
